Measured values reported in ChEMBL document CHEMBL2086291, “Antitumor agent calixarene 0118 targets human galectin-1 as an allosteric inhibitor of carbohydrate binding” (J Med Chem, 2012).
Active and inactive are the calls of the source. The rule behind the calls is not given here.

How the values were obtained:
[1] = system: COLO 205; assay: Cytotoxicity against human COLO205-S cells assessed as cell viability by MTT assay; type: functional, cell-based
Method in brief: (§1)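 Cells grown as monolayers in RPMI with 10% FCS and 2 mM glutamine at 37 °C, 5% CO2, seeded at 2 × 10^3 cells/well. Then 72 h drug exposure and 48 h wash-out, followed by 0.4 mg/mL MTT for 4 h at 37 °C. Formazan dissolved in DMSO, absorbance read at 560 nm, and IC50 determined per cell line.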

[2] = biological target: T1, Galectin-1 (Homo sapiens, UniProt P09382); assay: Inhibition of FITC-conjugated human Galectin-1binding to CD31+ endothelial cell surface glycans of gal1 -/- mouse at 20 uM after 30 mins by flow cytometry
T1 sequence (P09382 whole entry): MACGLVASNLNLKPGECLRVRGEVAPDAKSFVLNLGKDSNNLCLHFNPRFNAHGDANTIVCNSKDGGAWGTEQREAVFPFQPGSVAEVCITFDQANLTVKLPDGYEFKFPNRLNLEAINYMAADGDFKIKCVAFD
Method in brief: (§2)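 Splenocytes from gal-1−/− mice, with RBCs lysed in ACK for 5 min on ice. Cells stained with lineage antibodies for 40 min on ice, then given FITC-gal-1 (0.1 or 0.2 μM; FITC:protein labeling ratio 10:1) with or without compound for 30 min on ice. Binding read by multiparameter flow cytometry gated on CD4+, CD8+ and CD31+ cells.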

[3] = system: HT-29; assay: Cytotoxicity against human HT-29 cells assessed as cell viability by MTT assay; type: functional, cell-based; method in brief: as §1
[4] = biological target: T1, Galectin-1; assay: Inhibition of FITC-conjugated human Galectin-1binding to CD8+ cell surface glycans of gal1 -/- mouse at 100 uM after 30 mins by flow cytometry; method in brief: as §2
[5] = system: SK-HEP1; assay: Cytotoxicity against human SKHEP1 cells assessed as cell viability by MTT assay; type: functional, cell-based; method in brief: as §1
[6] = biological target: T1, Galectin-1; assay: Inhibition of FITC-conjugated human Galectin-1binding to CD8+ cell surface glycans of gal1 -/- mouse at 20 uM after 30 mins by flow cytometry; method in brief: as §2
[7] = biological target: T1, Galectin-1; assay: Inhibition of FITC-conjugated human Galectin-1binding to CD31+ endothelial cell surface glycans of gal1 -/- mouse at 100 uM after 30 mins by flow cytometry; method in brief: as §2
[8] = biological target: T1, Galectin-1; assay: Binding affinity to human [15N]-labelled Galectin-1 by heteronuclear NMR spectroscopy analysis
Method in brief: (§3)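 Uniformly 15N-labeled recombinant human gal-1 was expressed in E. coli BL21(DE3) and dissolved at 1 mg/mL in 20 mM potassium phosphate, pH 7.0, 50 μM EDTA, 95% H2O/5% D2O. Compound was titrated and followed by 1H-15N HSQC, reading resonance broadening and intensity changes. Averaged intensity change was plotted against free ligand, with bound ligand estimated from total gal-1 monomer (60 μM).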

[9] = biological target: T1, Galectin-1; assay: Inhibition of FITC-conjugated human Galectin-1binding to CD8+ cell surface glycans of gal1 -/- mouse after 30 mins by flow cytometry; method in brief: as §2
[10] = biological target: T1, Galectin-1; assay: Inhibition of FITC-conjugated human Galectin-1binding to CD4+ cell surface glycans of gal1 -/- mouse at 20 uM after 30 mins by flow cytometry; method in brief: as §2
[11] = biological target: T1, Galectin-1; assay: Binding affinity to Galectin-1 in human Jurkat E6-1 cells surface glycans assessed as attenuation of agglutination at 20 uM by morphometric analysis; type: cell-based
Method in brief: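 Jurkat E6.1 cells (2 × 10^6 per 200 μL RPMI 1640) agglutinated with 1 μM gal-1 and incubated at 22 °C in medium alone or with 20 μM compound. Agglutination imaged by inverted phase microscopy, then digitally quantified by pixel-based morphometric analysis.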

[12] = system: HEp-2; assay: Cytotoxicity against human Hep2 cells assessed as cell viability by MTT assay; type: functional, cell-based; method in brief: as §1
[13] = system: COLO 205; assay: Cytotoxicity against human COLO205-R cells assessed as cell viability by MTT assay; type: functional, cell-based; method in brief: as §1
[14] = biological target: T1, Galectin-1; assay: Inhibition of FITC-conjugated human Galectin-1binding to CD31+ endothelial cell surface glycans of gal1 -/- mouse after 30 mins by flow cytometry; method in brief: as §2
[15] = biological target: T1, Galectin-1; assay: Inhibition of FITC-conjugated human Galectin-1binding to CD4+ cell surface glycans of gal1 -/- mouse at 100 uM after 30 mins by flow cytometry; method in brief: as §2
[16] = biological target: T1, Galectin-1; assay: Binding affinity to human [15N]-labelled Galectin-1 at 60 uM by heteronuclear NMR spectroscopy analysis; method in brief: as §3
[17] = system: SQ20B; assay: Cytotoxicity against human SQ20B cells assessed as cell viability by MTT assay; type: functional, cell-based; method in brief: as §1
[18] = biological target: T1, Galectin-1; assay: Inhibition of lactose binding to human [15N]-labelled Galectin-1 at molar ratio of 1:5 Gal1:compound by heteronuclear NMR spectroscopy analysis
[19] = system: DU-145; assay: Cytotoxicity against human DU145 cells assessed as cell viability by MTT assay; type: functional, cell-based; method in brief: as §1
[20] = biological target: T1, Galectin-1; assay: Inhibition of FITC-conjugated human Galectin-1binding to CD4+ cell surface glycans of gal1 -/- mouse after 30 mins by flow cytometry; method in brief: as §2

inhibition [2]: 50% | inhibition [4]: 100% | inhibition [6]: 80% | inhibition [7]: 70% | Kd [8]: 30 µM | inhibition [9]: Dose-dependent effect | inhibition [10]: 80% | Activity [11]: 80% | inhibition [14]: Dose-dependent effect | inhibition [15]: 100% | Activity [16]: 50% | inhibition [18]: Active | inhibition [20]: Dose-dependent effect
SMILES: CN(C)CCNC(=O)COc1c2cccc1Cc1cccc(c1OCC(=O)NCCN(C)C)Cc1cccc(c1OCC(=O)NCCN(C)C)Cc1cccc(c1OCC(=O)NCCN(C)C)C2 [OTX-008]
Activity [1]: Dose-dependent effect | Activity [3]: Dose-dependent effect | Activity [5]: Dose-dependent effect | Activity [12]: Dose-dependent effect | Activity [13]: Dose-dependent effect | Activity [17]: Dose-dependent effect | Activity [19]: Dose-dependent effect
